Results published in ChEMBL document CHEMBL5247578, “Effective synthesis of benzimidazoles-imidazo[1,2-a]pyrazine conjugates: A comparative study of mono-and bis-benzimidazoles for antitumor activity” (Eur J Med Chem, 2019).

Columns and labels:
T47D = test: Antiproliferative activity against human T47D cells assessed as cell growth inhibition at 10 uM incubated for 48 hrs by sulforhodamine B assay relative to control; format: functional
Summary of the method: (§1)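 NCI-60 single-dose screen at 10^-5 M. Cells grown in RPMI 1640 with 5% FBS and 2 mM L-glutamine, plated at 5,000–40,000 cells/well, and preincubated 24 h. Drug (DMSO stock) added and incubated 48 h at 37 °C, 5% CO2. Adherent cells fixed with cold TCA, stained with 0.4% SRB in 1% acetic acid, dye solubilized in 10 mM trizma base, A515 read. Percent growth taken against time-zero and untreated control.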

MDA-MB-435 = test: Antiproliferative activity against human MDA-MB-435 cells assessed as cell growth inhibition at 10 uM incubated for 48 hrs by sulforhodamine B assay relative to control; format: functional; summary of the method: as §1
SK-MEL-2 = test: Antiproliferative activity against human SK-MEL-2 cells assessed as cell growth inhibition at 10 uM incubated for 48 hrs by sulforhodamine B assay relative to control; format: functional; summary of the method: as §1
SF-268 = test: Antiproliferative activity against human SF-268 cells assessed as cell growth inhibition at 10 uM incubated for 48 hrs by sulforhodamine B assay relative to control; format: functional; summary of the method: as §1
U-251 = test: Antiproliferative activity against human U-251 cells assessed as cell growth inhibition at 10 uM incubated for 48 hrs by sulforhodamine B assay relative to control; format: functional; summary of the method: as §1
M14 = test: Antiproliferative activity against human M14 cells assessed as cell growth inhibition at 10 uM incubated for 48 hrs by sulforhodamine B assay relative to control; format: functional; summary of the method: as §1
MDA-MB-231 = test: Antiproliferative activity against human MDA-MB-231 cells assessed as cell growth inhibition at 10 uM incubated for 48 hrs by sulforhodamine B assay relative to control; format: functional; summary of the method: as §1
NCI-H460 = test: Antiproliferative activity against human NCI-H460 cells assessed as cell growth inhibition at 10 uM incubated for 48 hrs by sulforhodamine B assay relative to control; format: functional; summary of the method: as §1
MCF7 = test: Antiproliferative activity against human MCF7 cells assessed as cell growth inhibition at 10 uM incubated for 48 hrs by sulforhodamine B assay relative to control; format: functional; summary of the method: as §1
HL-60 = test: Antiproliferative activity against human HL-60 cells assessed as cell growth inhibition at 10 uM incubated for 48 hrs by sulforhodamine B assay relative to control; format: functional
Summary of the method: (§2)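 NCI-60 one-dose prescreen at 10^-5 M. Cells grown in RPMI 1640 with 5% FBS and 2 mM glutamine, preincubated 24 h, then exposed 48 h at 37 °C. Adherent lines TCA-fixed, SRB-stained, A515 read. Growth percent relative to time-zero and control; negative values mean cell kill.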

NCI-H23 = test: Antiproliferative activity against human NCI-H23 cells assessed as cell growth inhibition at 10 uM incubated for 48 hrs by sulforhodamine B assay relative to control; format: functional; summary of the method: as §1
RPMI-8226 = test: Antiproliferative activity against human RPMI-8226 cells assessed as cell growth inhibition at 10 uM incubated for 48 hrs by sulforhodamine B assay relative to control; format: functional; summary of the method: as §1
Hs-578T = test: Antiproliferative activity against human Hs-578T cells assessed as cell growth inhibition at 10 uM incubated for 48 hrs by sulforhodamine B assay relative to control; format: functional; summary of the method: as §1
[1] = n-Octanol/phosphate buffer partition coefficient, logP of the compound at pH 7.4 incubated for 85 mins by shake-flask method; format: physicochemical
Summary of the method: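 Octanol–water partition by shake-flask: n-octanol with 0.15 M phosphate buffer pH 7.4 at 10:1 volumes. Buffer-phase absorbance read before mixing, then shaken 50 min and centrifuged at 2500 rpm for 35 min. Buffer absorbance read again; P = (Ai−Af)/Af × Vw/Vo.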

SR = test: Antiproliferative activity against human SR cells assessed as cell growth inhibition at 10 uM incubated for 48 hrs by sulforhodamine B assay relative to control; format: functional; summary of the method: as §1
NCI-H522 = test: Antiproliferative activity against human NCI-H522 cells assessed as cell growth inhibition at 10 uM incubated for 48 hrs by sulforhodamine B assay relative to control; format: functional; summary of the method: as §1
ACHN = test: Antiproliferative activity against human ACHN cells assessed as cell growth inhibition at 10 uM incubated for 48 hrs by sulforhodamine B assay relative to control; format: functional
Summary of the method: (§3)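 Single-dose NCI-60 prescreen at 10^-5 M. Cells in RPMI 1640 with 5% FBS and 2 mM L-glutamine, seeded 5,000–40,000 cells/well with 24 h preincubation, then drug exposure for 48 h at 37 °C under 5% CO2. Growth read by SRB staining of TCA-fixed cells at 515 nm against time-zero and untreated controls. Negative growth values denote cell kill.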

SF-539 = test: Antiproliferative activity against human SF-539 cells assessed as cell growth inhibition at 10 uM incubated for 48 hrs by sulforhodamine B assay relative to control; format: functional; summary of the method: as §1
HOP-62 = test: Antiproliferative activity against human HOP-62 cells assessed as cell growth inhibition at 10 uM incubated for 48 hrs by sulforhodamine B assay relative to control; format: functional; summary of the method: as §2
MDA-MB-468 = test: Antiproliferative activity against human MDA-MB-468 cells assessed as cell growth inhibition at 10 uM incubated for 48 hrs by sulforhodamine B assay relative to control; format: functional; summary of the method: as §1
SNB-19 = test: Antiproliferative activity against human SNB-19 cells assessed as cell growth inhibition at 10 uM incubated for 48 hrs by sulforhodamine B assay relative to control; format: functional; summary of the method: as §1
HCT-15 = test: Antiproliferative activity against human HCT-15 cells assessed as cell growth inhibition at 10 uM incubated for 48 hrs by sulforhodamine B assay relative to control; format: functional; summary of the method: as §2
NCI-H322M = test: Antiproliferative activity against human NCI-H322M cells assessed as cell growth inhibition at 10 uM incubated for 48 hrs by sulforhodamine B assay relative to control; format: functional; summary of the method: as §1
SK-MEL-5 = test: Antiproliferative activity against human SK-MEL-5 cells assessed as cell growth inhibition at 10 uM incubated for 48 hrs by sulforhodamine B assay relative to control; format: functional; summary of the method: as §1
K562 = test: Antiproliferative activity against human K562 cells assessed as cell growth inhibition at 10 uM incubated for 48 hrs by sulforhodamine B assay relative to control; format: functional; summary of the method: as §1
Malme-3M = test: Antiproliferative activity against human Malme-3M cells assessed as cell growth inhibition at 10 uM incubated for 48 hrs by sulforhodamine B assay relative to control; format: functional; summary of the method: as §1
KM12 = test: Antiproliferative activity against human KM12 cells assessed as cell growth inhibition at 10 uM incubated for 48 hrs by sulforhodamine B assay relative to control; format: functional; summary of the method: as §1
HCT-116 = test: Antiproliferative activity against human HCT-116 cells assessed as cell growth inhibition at 10 uM incubated for 48 hrs by sulforhodamine B assay relative to control; format: functional; summary of the method: as §2
BT-549 = test: Antiproliferative activity against human BT-549 cells assessed as cell growth inhibition at 10 uM incubated for 48 hrs by sulforhodamine B assay relative to control; format: functional; summary of the method: as §3
PC-3 = test: Antiproliferative activity against human PC-3 cells assessed as cell growth inhibition at 10 uM incubated for 48 hrs by sulforhodamine B assay relative to control; format: functional; summary of the method: as §1
UO-31 = test: Antiproliferative activity against human UO-31 cells assessed as cell growth inhibition at 10 uM incubated for 48 hrs by sulforhodamine B assay relative to control; format: functional; summary of the method: as §1
IGROV-1 = test: Antiproliferative activity against human IGROV-1 cells assessed as cell growth inhibition at 10 uM incubated for 48 hrs by sulforhodamine B assay relative to control; format: functional; summary of the method: as §1
LOX IMVI = test: Antiproliferative activity against human LOX IMVI cells assessed as cell growth inhibition at 10 uM incubated for 48 hrs by sulforhodamine B assay relative to control; format: functional; summary of the method: as §1
MOLT-4 = test: Antiproliferative activity against human MOLT-4 cells assessed as cell growth inhibition at 10 uM incubated for 48 hrs by sulforhodamine B assay relative to control; format: functional; summary of the method: as §1
OVCAR-8 = test: Antiproliferative activity against human OVCAR-8 cells assessed as cell growth inhibition at 10 uM incubated for 48 hrs by sulforhodamine B assay relative to control; format: functional; summary of the method: as §1
NCI/ADR-RES = test: Antiproliferative activity against human NCI/ADR-RES cells assessed as cell growth inhibition at 10 uM incubated for 48 hrs by sulforhodamine B assay relative to control; format: functional; summary of the method: as §1
SN12C = test: Antiproliferative activity against human SN12C cells assessed as cell growth inhibition at 10 uM incubated for 48 hrs by sulforhodamine B assay relative to control; format: functional; summary of the method: as §1
HT-29 = test: Antiproliferative activity against human HT-29 cells assessed as cell growth inhibition at 10 uM incubated for 48 hrs by sulforhodamine B assay relative to control; format: functional; summary of the method: as §1
HOP-92 = test: Antiproliferative activity against human HOP-92 cells assessed as cell growth inhibition at 10 uM incubated for 48 hrs by sulforhodamine B assay relative to control; format: functional; summary of the method: as §2
CCRF-CEM = test: Antiproliferative activity against human CCRF-CEM cells assessed as cell growth inhibition at 10 uM incubated for 48 hrs by sulforhodamine B assay relative to control; format: functional; summary of the method: as §3
UACC-62 = test: Antiproliferative activity against human UACC-62 cells assessed as cell growth inhibition at 10 uM incubated for 48 hrs by sulforhodamine B assay relative to control; format: functional; summary of the method: as §1

## CC(=O)c1ccc(-c2cn3ccnc3c(-c3ccc4ncn(C5CCCCC5)c4c3)n2)cc1
T47D
  inhibition at 10 µM: 54.4%
MDA-MB-435
  inhibition at 10 µM: 6%
SK-MEL-2
  inhibition at 10 µM: 0.58%
SF-268
  inhibition at 10 µM: 5.01%
U-251
  inhibition at 10 µM: 3.02%
M14
  inhibition at 10 µM: 3.43%
MDA-MB-231
  inhibition at 10 µM: 7.65%
NCI-H460
  inhibition at 10 µM: 7.12%
MCF7
  inhibition at 10 µM: 12%
HL-60
  inhibition at 10 µM: 2.65%
NCI-H23
  inhibition at 10 µM: 8.6%
RPMI-8226
  inhibition at 10 µM: 20.8%
Hs-578T
  inhibition at 10 µM: 6.34%
[1]
  logD at 1.417 h: 2.06
SR
  inhibition at 10 µM: 23.6%
NCI-H522
  inhibition at 10 µM: 10.4%
ACHN
  inhibition at 10 µM: 4.32%
SF-539
  inhibition at 10 µM: 2.82%
HOP-62
  inhibition at 10 µM: 7.41%
MDA-MB-468
  inhibition at 10 µM: 0.73%
SNB-19
  inhibition at 10 µM: 3.96%
HCT-15
  inhibition at 10 µM: 18.8%
NCI-H322M
  inhibition at 10 µM: 1.19%
SK-MEL-5
  inhibition at 10 µM: 24.8%
K562
  inhibition at 10 µM: 9.6%
Malme-3M
  inhibition at 10 µM: 3.01%
KM12
  inhibition at 10 µM: 11.7%
HCT-116
  inhibition at 10 µM: 15.8%
BT-549
  inhibition at 10 µM: 4.68%
PC-3
  inhibition at 10 µM: 17.9%
UO-31
  inhibition at 10 µM: 23.1%
IGROV-1
  inhibition at 10 µM: 19.1%
LOX IMVI
  inhibition at 10 µM: 14.5%
MOLT-4
  inhibition at 10 µM: 14.3%
OVCAR-8
  inhibition at 10 µM: 6.38%
NCI/ADR-RES
  inhibition at 10 µM: 4.17%
SN12C
  inhibition at 10 µM: 6.33%
HT-29
  inhibition at 10 µM: 9.2%
HOP-92
  inhibition at 10 µM: 25%
CCRF-CEM
  inhibition at 10 µM: 1.1%
UACC-62
  inhibition at 10 µM: 18.5%
